Measured values as given in ChEMBL document CHEMBL4425160, “DABCO-catalyzed one-pot three component synthesis of dihydropyrano[3,2-c]chromene substituted quinazolines and their evaluation towards anticancer activity” (Bioorg Med Chem Lett, 2016).

Tests used:
MDA-MB-231 [1] = experiment: Cytotoxicity against human MDA-MB-231 cells assessed as cell growth inhibition after 48 hrs by MTT assay; type: functional, cell-based; details: MDA-MB-231, 48 h
Procedure, shortened: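 Cells counted by trypan blue exclusion, seeded at 1×10^4 per well in DMEM with 10% FBS, and left 24 h. They were then exposed to a concentration series for 48 h at 37°C. Serum-free medium with MTT was added for 4 h, formazan was dissolved in DMSO, and A570 was read minus A690. IC50 was read from the 50% viability point versus DMSO+DMEM controls.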

MDA-MB-231 [2] = experiment: Cytotoxicity against human MDA-MB-231 cells assessed as cell growth inhibition at 50 uM after 48 hrs by MTT assay; type: functional; details: MDA-MB-231, 48 h, read-out: GI
Procedure, shortened: (§1)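 MTT growth assay. 1×10^4 cells were seeded in DMEM with 10% FBS and incubated 24 h. Each compound was then applied at the stated single concentration for 48 h at 37°C, followed by MTT for 4 h. Formazan was solubilized in DMSO and absorbance read at 570 nm with 690 nm background subtraction. Inhibition is relative to control cells given DMSO+DMEM.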

MDA-MB-231 [3] = experiment: Cytotoxicity against human MDA-MB-231 cells assessed as cell growth inhibition at 100 uM after 48 hrs by MTT assay; type: functional; details: MDA-MB-231, 48 h, read-out: GI; procedure, shortened: as §1

| Structure (SMILES) | IC50 (MDA-MB-231 [1]) [µM] | inhibition of growth at 50 µM (MDA-MB-231 [2]) [%] | inhibition of growth at 100 µM (MDA-MB-231 [3]) [%] |
| --- | --- | --- | --- |
| CCOC(=O)C1=C(N)Oc2c(c(=O)oc3c(Cl)cc(Cl)cc23)C1c1nc(OCc2ccccc2)c2ccccc2n1 (centres undefined) | > 100 | – | – |
| CCOC(=O)C1=C(N)Oc2c(c(=O)oc3cc(OC)c(Cl)cc23)C1c1nc(OCc2ccccc2)c2ccccc2n1 (centres undefined) | > 100 | – | – |
| CCOC(=O)C1=C(N)Oc2c(c(=O)oc3cc(OC)ccc23)C1c1nc(OCc2ccccc2)c2ccccc2n1 (centres undefined) | > 100 | – | – |
| CCOC(=O)C1=C(N)Oc2c(c(=O)oc3ccccc23)C1c1nc(OCc2ccccc2)c2ccccc2n1 (centres undefined) | > 100 | – | – |
| CCOC(=O)C1=C(N)Oc2c(c(=O)oc3c(Br)cc(Cl)cc23)C1c1nc(OCc2ccccc2)c2ccccc2n1 (centres undefined) | 28.3 | 80 | > 95 |
| CCOC(=O)C1=C(N)Oc2c(c(=O)oc3ccc(F)cc23)C1c1nc(OCc2ccccc2)c2ccccc2n1 (centres undefined) | > 100 | – | – |
| CCOC(=O)C1=C(N)Oc2c(c(=O)oc3cc(C)c(C)cc23)C1c1nc(OCc2ccccc2)c2ccccc2n1 (centres undefined) | > 100 | – | – |
